An excerpt weighted towards active compounds, which were near 2.7% of everything screened.
SIRT5 block: inhibitors of human sirtuin-5 desuccinylase. Purified SirT5, succinyl-peptide AMC, trypsin-coupled fluorescence. AID 652115. inhibition, % at 15 µM. Q9NXA8. 330,000 compounds, 1.1% hits; in the data active means inhibition above about 15%; inconclusive means no clear call, values can overlap the other calls
CaV13 FRET inh: Primary screen for inhibitors of IQ motif and Ca2+-dependent inactivation inhibitor domain binding in CACNA1D, Förster resonance energy transfer in living cells, …. HEK cells, CFP/YFP FRET ICDI-IQ, plate reader, 10 min; percent FRET-ratio fall versus neutral wells. inhibition, % at 12.3 µM. 340,000 compounds, 0.098% hits;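 active means mean replicate inhibition of at least 30% and at least 1% of replicates passing that level; inconclusive means only one of the two criteria is met; inactive means neither criterion is met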;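 further: 0% = median of the neutral control wells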
DENV2 CPE: DENV2-induced cell death inhibition; DENV2-infected cells, cytopathic effect rescue, plate reader; CPE inhibition, % at 9.99 µM; 350,000 compounds, 1.7% hits; AID 651640; in the data active means CPE inhibition above about 20%, passing the limit was not always enough; inconclusive means no clear call, values can overlap the other calls; tested in BHK-21 cells;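 further: 0% = median of neutral control wells and 100% = median of positive control wells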
MLL AF4-AF9 inh: blocks AF4 peptide binding to human AF9; P42568; AlphaScreen, biotin-AF4 peptide binding to FLAG-AF9; inhibition, % at 10 µM; 350,000 compounds, 0.47% hits;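 active means every replicate reaching a set inhibition limit, whatever the replicate mean, cut at about 25% in these data; inconclusive means mean inhibition reaches that limit but some replicates miss it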;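 further: 0% = plate neutral control median and 100% = total signal loss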
Target sequence (P42568 whole entry, looked up): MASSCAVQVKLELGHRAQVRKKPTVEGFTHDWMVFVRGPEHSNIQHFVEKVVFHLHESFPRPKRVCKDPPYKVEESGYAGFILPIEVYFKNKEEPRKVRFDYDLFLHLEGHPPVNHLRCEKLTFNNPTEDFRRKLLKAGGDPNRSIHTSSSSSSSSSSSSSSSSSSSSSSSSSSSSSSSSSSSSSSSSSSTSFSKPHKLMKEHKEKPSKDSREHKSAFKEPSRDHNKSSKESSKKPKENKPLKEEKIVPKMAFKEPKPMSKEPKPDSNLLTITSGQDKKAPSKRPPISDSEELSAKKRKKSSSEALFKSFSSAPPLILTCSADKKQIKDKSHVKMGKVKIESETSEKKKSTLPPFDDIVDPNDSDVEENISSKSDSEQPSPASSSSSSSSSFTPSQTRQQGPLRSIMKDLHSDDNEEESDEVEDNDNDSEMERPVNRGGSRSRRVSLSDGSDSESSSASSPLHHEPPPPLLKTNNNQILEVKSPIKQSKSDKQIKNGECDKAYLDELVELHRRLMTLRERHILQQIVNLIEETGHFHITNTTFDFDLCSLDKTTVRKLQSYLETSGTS
S100A4 inh HTS: blocks human S100A4 binding to myosin IIA peptide; S100A4/TAMRA-MyoIIA peptide fluorescence polarization; inhibition, % at 10.7 µM; 360,000 compounds, 0.14% hits;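 active means mean inhibition of at least 70% across replicates, with every replicate also reaching that level; inconclusive means mean inhibition reaches 70% but some replicates fall short; inactive means mean inhibition below 70%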
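Material: human S100A4 monomer with TAMRA-labelled myosin IIA peptide; buffer or medium: HEPES pH 7.2 with CaCl2, KCl, NaCl, DTT, Triton; compound dosing: one concentration per compound; schedule: 5 min incubation before reading; benchmarks: neutral control DMSO, positive control TFP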
Active calls of the source: *; ? = inconclusive; · = no result given; + = active, no number.

SMILES	SIRT5 block	CaV13 FRET inh	DENV2 CPE	MLL AF4-AF9 inh	S100A4 inh HTS
CC(=O)N[C@@H]1CC[C@@H](CC(=O)NCc2ccc(Cl)cc2)O[C@@H]1CO	-1	·	-1	-11	-6
Cc1ccc2ncccc2c1	·	·	55*	·	-4
CCOc1ccccc1NC(=O)C1CCN(S(=O)(=O)c2ccc(OC)c(OC)c2)CC1	1	-9	-1	3	-5
Cc1ccc(Cl)cc1N1CCN(C(=O)c2ccc3nc[nH]c3c2)CC1	1	-3	0	2	-2
O=C(C1CCC(CNc2c(N3CCOCC3)c(=O)c2=O)CC1)N1CCN(c2ccccc2)CC1 (configuration not stated)	3	-5	-13	40*	-14
COCC1=C([C@H](O)c2ccccc2)[C@H](CO)n2c(=O)n(-c3ccccc3)c(=O)n2C1	-4	·	1	-1	-6
CCN(CC)c1ccc2cc(S(=O)(=O)c3ccc(Cl)cc3)c(=O)oc2c1	·	+	9	1	-6
COCCCNC(=O)C[C@@H]1C[C@@]2(C(=O)OC)CC(C)(C)CC=C2N(Cc2ccco2)C1=O	0	-9	21*	0	0
Nc1cccc(O)c1	·	·	21*	·	-1
CC(C)CCn1c(CN2CC(C)OC(C)C2)nc2c1c(=O)n(C)c(=O)n2C (configuration not stated)	0	37*	-7	0	-10
O=C(COc1ccc(F)cc1)Nc1ccc2c(c1)OCCO2	3	-3	102*	9	-5
COc1ccc(C)cc1Nc1n[n+](-c2ccccc2)c(-c2ccc(OC)c(OC)c2OC)s1	·	-10	92*	·	0
CN(C)C(=O)c1cccc(-c2ccc([C@H]3[C@H]4CN(CCC(F)(F)F)CCCCN4[C@H]3CO)cc2)c1	-2	·	-4	1	-1
COc1ccc(NC(=O)Nc2ccc3c(c2)C(=O)N([C@H](C)CO)C[C@@H](C)[C@H](CN(C)C(=O)C2CCCCC2)OCCCC[C@H](C)O3)cc1	4	·	21*	-5	-3
O=C(Nc1ccccc1)N1CCCCN2[C@H](C1)[C@@H](c1ccc(-c3ccccc3)cc1)[C@@H]2CO	1	·	-7	-1	13
C=CC[C@@H](CC(=O)OC(C)(C)C)C(=O)OC[C@H]1CCCN1C(=O)[C@@H](CC=C)CC(=O)N[C@H](CO)Cc1ccccc1	4	-12	12	0	-3
CC(C)(C)S(=O)N1Cc2cc(C(=O)NCc3ccc4c(c3)OCO4)nc(-c3cccc(-c4cc5ccccc5o4)c3)c2[C@H]1CCO (some centres not stated)	9	·	1	0	-22
COc1ccc2c3c(n(C)c2c1)[C@H](CO)N(Cc1ccc(F)cc1)CC31CN(CC2CC2)C1	7	·	-1	4	-7
COCC(=O)N1[C@@H](C#N)[C@@H](c2ccc(C3=CCCC3)cc2)[C@@H]1CO	-1	·	-4	0	-10
Cc1cccc(N(CC(=O)NC2CCCCC2)C(=O)c2csnn2)c1	-2	-4	?	-2	-1
O=C(O)c1ccc(N=N/C(=N\Nc2ccc(C(=O)O)cc2)c2ccccc2)cc1	5	-6	·	2	1
O=C(Cc1ccccc1)N[C@@H]1C=C[C@@H](CC(=O)N2CCCCC2)O[C@H]1CO	1	·	-4	-19	3
CCc1c(-c2ccccc2F)ncn1Cc1cccc(-c2ccccc2)c1	-3	·	59*	7	-3
O=C(CCS(=O)(=O)c1ccc(Br)cc1)NCCc1ccccc1	-4	-20	-1	-3	1
C[C@@H]1CN([C@H](C)CO)C(=O)c2cccc(NS(=O)(=O)c3cccs3)c2O[C@@H]1CN(C)CC1CC1	·	·	1	-1	-11
SMILES	SIRT5 block	CaV13 FRET inh	DENV2 CPE	MLL AF4-AF9 inh	S100A4 inh HTS
COc1ccc(CC(N)c2csc(NC(=O)Nc3cc(OC)ccc3OC)n2)cc1 (configuration not stated)	0	-6	-8	31*	3
C[C@@H]1CN([C@@H](C)CO)C(=O)c2cccc(NS(=O)(=O)c3cn(C)cn3)c2O[C@H]1CN(C)C(=O)Nc1cccc2ccccc12	29*	·	-6	0	2
O=C1NC(Cc2ccc(O)cc2)c2nc3ccccc3c(=O)n2-c2ccccc21 (configuration not stated)	-2	-6	39*	-1	-3
CCC(C)[C@H]1CN=C(N)N1CCCc1cc(OC)c(OC)c(OC)c1 (some centres not stated)	23*	-5	-10	-1	-4
COc1ccc(N2CCN(CC(O)COC(c3ccc(F)cc3)c3ccc(F)cc3)CC2)cc1 (configuration not stated)	-4	-21	16	27*	3
C[C@@H]1CN([C@@H](C)CO)C(=O)c2cc(NC(=O)Cn3cnnn3)ccc2O[C@@H]1CN(C)Cc1ccc(C(=O)Nc2ccccc2N)cc1	-1	·	7	2	-8
C[C@@H]1CCCCO[C@@H](CN(C)C(=O)Nc2ccc(F)cc2)[C@@H](C)CN([C@@H](C)CO)C(=O)c2cc(N(C)C)ccc2O1	0	·	-8	5	4
C[C@@H]1CN([C@@H](C)CO)C(=O)c2cc(-c3cccc(F)c3)cnc2O[C@H]1CN(C)C	20*	·	7	-2	-57
COc1ccc(C)c2sc(N(CCN(C)C)C(=O)c3ccc4ccccc4c3)nc12	-5	-3	3	29*	-4
O=C(O)c1cccc(-c2csc(C(O)c3cccc(Cl)c3)n2)c1 (configuration not stated)	-3	-4	46*	-4	-3
CCCC#Cc1ccc([C@H]2[C@H]3CN(C(=O)Cc4cccnc4)CC(=O)N3[C@H]2CO)cc1	22*	·	3	6	22
COc1cc(O)ccc1C=O	8	-2	0	?	5
O=C(c1cccc(F)c1)N1CCCC(C(=O)N2CCCCC2)C1 (configuration not stated)	22*	-6	0	-6	-2
OC[C@H]1[C@@H](c2ccc(-c3ccccc3)cc2)[C@H]2CN(CCC(F)(F)F)CCCCN21	·	·	·	3	·
COc1ccc(NC(=O)N(C)C[C@H]2OCCCC[C@@H](C)Oc3ccc(NC(=O)Nc4ccc5c(c4)OCO5)cc3C(=O)N([C@@H](C)CO)C[C@H]2C)cc1	12	·	70*	6	-9
CCCCNC(=O)c1ccc2nc(-c3ccco3)c(-c3ccco3)nc2c1	·	-6	?	0	0
CCCC(=O)Nc1ccc2c(c1)OC[C@H](C)N(C(=O)c1cnccn1)C[C@H](C)[C@@H](OC)CN(C)C2=O	·	·	10	-5	-7
COc1ccc(C(=O)NCc2nc(C)c(C)s2)cc1OC1CCN(C(C)C)CC1	15*	-11	9	2	3

Compound activity as filed in PubChem BioAssay.
